These results are taken from ChEMBL document CHEMBL3286203, “Reactive oxygen species (ROS) inducible DNA cross-linking agents and their effect on cancer cells and normal lymphocytes” (J Med Chem, 2014).

The term GI50 denotes the concentration giving 50% growth inhibition. Higher therefore signals lower sensitivity of the cells.

Activity calls are given as the source filed them. No cut-off for these calls is given here.

In one assay the test system is HOP-92. Nature of the assay: Cytotoxicity against human HOP92 cells after 48 hrs by SRB assay. The assay is classed as functional. As to conditions: HOP-92, 48 h. In outline:
(§1)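 GI50 was determined in the NCI Developmental Therapeutics Program in vitro 60-line cancer screen. Tumour lines were maintained in RPMI 1640 containing 5% FBS and 2 mM L-glutamine. Cells were inoculated at 5000–40 000 cells/well according to each line's doubling time before drug exposure.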
A general note: Sulforhodamine B stains cellular protein and so reports cell mass.

The next assay concerns NCI-H23. Nature of the assay: Cytotoxicity against human NCI-H23 cells after 48 hrs by SRB assay. Type of assay: functional. As to conditions: NCI-H23, 48 h. Summed up:
(§2)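 GI50 from the NCI Developmental Therapeutics Program in vitro human tumor cell screen. Cell lines were maintained in RPMI 1640 with 5% fetal bovine serum and 2 mM L-glutamine. They were seeded at 5000–40 000 cells/well, depending on each line's doubling time, then exposed to drug for 48 h at 37 °C, 5% CO2.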

The next assay has as its system NCI-H322M. In words: Cytotoxicity against human NCI-H322M cells after 48 hrs by SRB assay. Type of assay: functional. Summed up: as §2
Another assay concerns NCI-H460. Nature of the assay: Cytotoxicity against human NCI-H460 cells after 48 hrs by SRB assay. Type of assay: functional. To be noted: NCI-H460, 48 h. Summed up:
as §2

In a further assay the test system is NCI-H522. In words: Cytotoxicity against human NCI-H522 cells after 48 hrs by SRB assay. Type of assay: functional. To be noted: NCI-H522, 48 h. Summed up: as §2
The next assay relates to COLO 205. Nature of the assay: Cytotoxicity against human COLO205 cells after 48 hrs by SRB assay. To be noted: COLO 205, 48 h. The assay is classed as functional. Summed up: as §1
Another assay deals with HCC 2998. Nature of the assay: Cytotoxicity against human HCC2998 cells after 48 hrs by SRB assay. The assay is classed as functional. As to conditions: HCC 2998, 48 h. In outline:
as §1

In another assay the test system is HCT-116. In words: Cytotoxicity against human HCT116 cells after 48 hrs by SRB assay. The assay is classed as functional. As to conditions: HCT-116, 48 h. Summed up: as §1
The next assay relates to HT-29. In words: Cytotoxicity against human HT-29 cells after 48 hrs by SRB assay. The assay is classed as functional. To be noted: HT-29, 48 h. In outline: as §1
The test system of another assay is KM12. Nature of the assay: Cytotoxicity against human KM12 cells after 48 hrs by SRB assay. The assay is classed as functional. As to conditions: KM12, 48 h. In outline: as §1
The next assay has as its system SW-620. Nature of the assay: Cytotoxicity against human SW620 cells after 48 hrs by SRB assay. The assay is classed as functional. As to conditions: SW-620, 48 h. In outline: (§3)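 GI50 from the NCI-60 DTP human tumour line screen. Lines grown in RPMI 1640 with 5% fetal bovine serum and 2 mM L-glutamine, plated at 5000–40 000 cells/well according to doubling time. Incubated 48 h at 37 °C, 5% CO2.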

The test system of a further assay is SF-295. Nature of the assay: Cytotoxicity against human SF295 cells after 48 hrs by SRB assay. To be noted: SF-295, 48 h. The assay is classed as functional. Summed up: as §2
The test system of another assay is SF-539. In words: Cytotoxicity against human SF539 cells after 48 hrs by SRB assay. The assay is classed as functional. To be noted: SF-539, 48 h. In outline:
as §2

The test system of another assay is SNB-19. In words: Cytotoxicity against human SNB19 cells after 48 hrs by SRB assay. Type of assay: functional. As to conditions: SNB-19, 48 h. In outline:
as §3

In another assay the test system is LOX IMVI. In words: Cytotoxicity against human LOXIMVI cells after 48 hrs by SRB assay. The assay is classed as functional. In outline: as §1
A further assay deals with Malme-3M. In words: Cytotoxicity against human MALME-3M cells after 48 hrs by SRB assay. Type of assay: functional. Summed up: as §1
For a further assay, the system named is M14. In words: Cytotoxicity against human M14 cells after 48 hrs by SRB assay. As to conditions: M14, 48 h. The assay is classed as functional. Summed up: as §1
For the next assay, the system named is MDA-MB-435. In words: Cytotoxicity against human MDA-MB-435 cells after 48 hrs by SRB assay. The assay is classed as functional. To be noted: MDA-MB-435, 48 h. In outline:
as §2

A further assay deals with SK-MEL-2. Nature of the assay: Cytotoxicity against human SK-MEL-2 cells after 48 hrs by SRB assay. The assay is classed as functional. As to conditions: SK-MEL-2, 48 h. In outline:
as §2

Another assay relates to SK-MEL-5. In words: Cytotoxicity against human SK-MEL-5 cells after 48 hrs by SRB assay. The assay is classed as functional. As to conditions: SK-MEL-5, 48 h. Summed up:
as §2

A short description of assay [1]: Cytotoxicity against human UACC257 cells after 48 hrs by SRB assay. The assay is classed as functional. To be noted: UACC-257, 48 h. Summed up: as §3
Assay [2] is described as follows: Cytotoxicity against human UACC62 cells after 48 hrs by SRB assay. Type of assay: functional. To be noted: UACC-62, 48 h. In outline: as §3
A short description of assay [3]: Cytotoxicity against human OVCAR3 cells after 48 hrs by SRB assay. The assay is classed as functional. As to conditions: OVCAR-3, 48 h. Summed up: as §2
Assay [4] can be described thus: Cytotoxicity against human OVCAR4 cells after 48 hrs by SRB assay. The assay is classed as functional. To be noted: OVCAR-4, 48 h. Summed up: as §2
Assay [5] can be described thus: Cytotoxicity against human OVCAR8 cells after 48 hrs by SRB assay. Type of assay: functional. To be noted: OVCAR-8, 48 h. Summed up: as §2
A short description of assay [6]: Cytotoxicity against human NCI-ADR-RES cells after 48 hrs by SRB assay. Type of assay: functional. Summed up:
as §2

In the next assay the test system is 786-0. In words: Cytotoxicity against human 786-0 cells after 48 hrs by SRB assay. Type of assay: functional. As to conditions: 786-0, 48 h. In outline: as §1
Another assay relates to ACHN. In words: Cytotoxicity against human ACHN cells after 48 hrs by SRB assay. The assay is classed as functional. Summed up:
as §1

Another assay relates to CAKI-1. In words: Cytotoxicity against human Caki1 cells after 48 hrs by SRB assay. Type of assay: functional. To be noted: CAKI-1, 48 h. Summed up: as §1
In the next assay the test system is RXF 393. In words: Cytotoxicity against human RXF393 cells after 48 hrs by SRB assay. The assay is classed as functional. To be noted: RXF 393, 48 h. Summed up: as §2
The next assay concerns SN12C. In words: Cytotoxicity against human SN12C cells after 48 hrs by SRB assay. The assay is classed as functional. In outline: as §2
Assay [7] in a line: Cytotoxicity against human UO31 cells after 48 hrs by SRB assay. Type of assay: functional. To be noted: UO-31, 48 h. In outline:
as §3

The subject of a further assay is DU-145. Nature of the assay: Cytotoxicity against human DU145 cells after 48 hrs by SRB assay. The assay is classed as functional. To be noted: DU-145, 48 h. Summed up: as §1
Another assay has as its system MCF7. In words: Cytotoxicity against human MCF7 cells after 48 hrs by SRB assay. The assay is classed as functional. As to conditions: MCF7, 48 h. In outline:
as §1

Assay [8] is described as follows: Cytotoxicity against human Hs578T cells after 48 hrs by SRB assay. The assay is classed as functional. As to conditions: Hs-578T. In outline: as §1
The subject of another assay is BT-549. In words: Cytotoxicity against human BT549 cells after 48 hrs by SRB assay. Type of assay: functional. As to conditions: BT-549, 48 h. Summed up: as §1
A further assay concerns T47D. In words: Cytotoxicity against human T47D cells after 48 hrs by SRB assay. Type of assay: functional. In outline:
as §3

The nature of assay [9]: Induction of [32P]-labeled 49-mer oligonucleotide duplex DNA 12 interstrand cross-linking (unknown origin) at purine nucleotide site using compound radiolabeled at 3' of 12a in phosphate buffer at pH 7 at 90 degC after 30 mins by PAGE.
Assay [10] can be described thus: Induction of [32P]-labeled 49-mer oligonucleotide duplex DNA 12 interstrand cross-linking (unknown origin) at purine nucleotide site using compound radiolabeled at 5' of 12b at 90 deg C after 30 mins by PAGE in presence of piperidine.
The nature of assay [11]: Induction of [32P]-labeled 49-mer oligonucleotide duplex DNA 12 interstrand cross-linking (unknown origin) at purine nucleotide site using compound radiolabeled at 3' of 12a at 90 deg C after 30 mins by PAGE in presence of piperidine.
The next assay deals with HL-60(TB). Nature of the assay: Cytotoxicity against human HL-60(TB) cells after 48 hrs by SRB assay. The assay is classed as functional. As to conditions: HL-60, 48 h. In outline:
as §1

The subject of a further assay is K562. Nature of the assay: Cytotoxicity against human K562 cells after 48 hrs by SRB assay. Type of assay: functional. To be noted: K562, 48 h. Summed up: as §1
Another assay concerns RPMI-8226. In words: Cytotoxicity against human RPMI8226 cells after 48 hrs by SRB assay. The assay is classed as functional. To be noted: RPMI-8226, 48 h. In outline:
as §2

The next assay concerns SR. Nature of the assay: Cytotoxicity against human SR cells after 48 hrs by SRB assay. Type of assay: functional. In outline: as §3
A further assay concerns A549. In words: Cytotoxicity against human A549 cells after 48 hrs by SRB assay. The assay is classed as functional. As to conditions: A549, 48 h. Summed up: as §1

Regarding `CC1(C)OB(c2ccc(N(CCCl)CCCl)cc2)OC1(C)C`, the 50% growth inhibitory concentration (GI50) came out at 9.24 µM in the assay with HOP-92; 4.57 µM in the assay with NCI-H23; 14.7 µM with NCI-H322M; 0.33 µM in the assay on NCI-H460; 6.59 µM with NCI-H522; 11.6 µM with COLO 205. In addition, the 50% growth inhibitory concentration (GI50) is 14.9 µM in the assay on HCC 2998; 11.6 µM with HCT-116; 13.8 µM in the assay with HT-29; 14.9 µM in the assay on KM12; 11.3 µM with SW-620; 2.11 µM in the assay with SF-295. Further, the 50% growth inhibitory concentration (GI50) with SF-539 was found to be 5.7 µM; in the assay on SNB-19 it was 8.06 µM; in the assay on LOX IMVI, 5.17 µM; with Malme-3M, 17.5 µM; in the assay on M14 it was 5.1 µM; in the assay on MDA-MB-435, 14.2 µM. Besides, the concentration for 50% growth inhibition (GI50) with SK-MEL-2 turned out to be 22.1 µM; in the assay with SK-MEL-5, 14.5 µM; in assay [1] it was 11.6 µM; in assay [2], 6.12 µM; in [3], 14.6 µM; in assay [4] it was 17.4 µM. In addition, the GI50 stood at 7.83 µM in assay [5]; 5.33 µM in assay [6]; 5.35 µM in the assay with 786-0; 3.64 µM with ACHN; 2.78 µM in the assay on CAKI-1; 10.3 µM in the assay on RXF 393. The GI50 with SN12C was 4.11 µM; in [7], 5.78 µM; with DU-145 it was 4.25 µM; in the assay with MCF7, 4.12 µM; in assay [8], 26.2 µM; in the assay with BT-549, 10.5 µM. The GI50 turned out to be 10.7 µM in the assay with T47D; 4.66 µM with HL-60(TB); 17.2 µM in the assay with K562; 10.9 µM in the assay on RPMI-8226; 0.63 µM in the assay on SR; 2.69 µM in the assay with A549. In addition, the outcome in [9], in [10] and in [11] was Active.
Consider `CC1(C)OB(c2ccc(N(CCBr)CCOS(C)(=O)=O)cc2)OC1(C)C`, for which the result in [9], in assay [10] and in [11] was Active.
